The values that follow come from ChEMBL document CHEMBL5370639, “Structure-Based Lead Optimization of Enterovirus D68 2A Protease Inhibitors” (J Med Chem, 2023).

The nature of data set [1]: Binding affinity to Enterovirus D68 US/KY/14-18953 2A protease expressed in Escherichia coli BL21(DE3) assessed as inhibition constant using Dabcyl-KIRIVNT/GPGEGGE-Edans as substrate incubated for 2 hrs by FRET assay. A digest of the protocol: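 Progression-curve kinetics: FRET substrate at 40 μM final in 50 mM Tris pH 7.0, 100 mM NaCl, 2 mM DTT, 10% glycerol with varying inhibitor; reaction started by adding 2Apro to 0.4 μM final. Fluorescence (ex 360/40, em 460/40 nm) read every 71 s for 2 h at 30 °C. Curves fitted by the Morrison equation or an earlier-described equation.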

The nature of data set [2]: (§1) Cytotoxicity against human RD cells assessed as reduction in cell viability by neutral red staining based CPE assay. The following applies: RD cells. The data set is classed as toxicity. A digest of the protocol: (§2)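 Uninfected RD cells, grown overnight to ~90% confluency, treated with compound under otherwise the same handling as the antiviral assay. Viability by neutral red uptake (66 μg/mL, 2 h, absorbance 540 nm). CC50 from best-fit dose-response curve; mean ± SD of two independent experiments, three repeats each.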

The subject of data set [3] is enterovirus D68. Put plainly: Antiviral activity against enterovirus D68 US/MO/14-18947 infected in human RD cells assessed as reduction in virus plaque formation measured after 3 days by neutral red staining assay. Format: functional, organism-based. The following applies: Enterovirus D, US/MO/14-18947, RD, 72 h. Summed up:
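RD cells infected with virus in DMEM/2% FBS/30 mM MgCl2 for at least 1 h at 33 °C, then given compound under a 1.2% avicel microcrystalline cellulose overlay. Cells stained after 3 days and plaques counted. EC50 from curve fitting; mean ± SD of two repeats.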

Data set [4] is described as follows: Inhibition of Enterovirus D68 US/KY/14-18953 2A protease expressed in Escherichia coli BL21(DE3) using Dabcyl-KIRIVNT/GPGEGGE-Edans as substrate incubated for 2 hrs by FRET assay.
Data set [5] has as its system enterovirus D68. Description: Antiviral activity against enterovirus D68 US/MO/14-18947 infected in human RD cells assessed as reduction in virus induced cytopathic effect by neutral red staining based CPE assay. Format: functional, organism-based. The settings on record: Enterovirus D, US/MO/14-18947, RD. Summed up: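 RD cells seeded overnight to ~90% confluency, washed with PBS containing Mg/Ca, infected with virus in DMEM/2% FBS/30 mM MgCl2 for at least 1 h at 33 °C, then compound added. Cells stained with 66 μg/mL neutral red for 2 h; uptake read at 540 nm. EC50 from dose-response fit; mean ± SD of two independent experiments, three repeats each.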
Background: Protection from cytopathic effect is a common read-out in antiviral testing.

In data set [6] the test system is enterovirus D68. Description: Antiviral activity against enterovirus D68 US/IL/14-18952 infected in human RD cells assessed as reduction in virus induced cytopathic effect by neutral red staining based CPE assay. Format: functional, organism-based. The settings on record: Enterovirus D, US/IL/14-18952, RD. A digest of the protocol:
(§3)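 RD cells were seeded overnight to about 90% confluency and washed with PBS containing Ca/Mg. They were infected with virus in DMEM with 2% FBS and 30 mM MgCl2 for at least 1 h at 33 °C in 5% CO2, then compound was added. Viability was read by neutral red staining (66 μg/mL, 2 h) at A540. EC50 was taken from dose-response curve fits.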

Data set [7] can be described thus: Toxicity in BALB/c mouse assessed as survival at 100 mg/kg, ip administered on day 1 and followed by 200 mg/kg, ip on day 3, 300 mg/kg, ip on day 7, 400 mg/kg, ip on day 12 measured after 16 days of initial dose. Format: organism-based. The following applies: in vivo, 1000 mg/kg, 384 h, time 16 day. Summed up:
(§4)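 Three female BALB/c mice of about 19 g each received i.p. doses in corn oil with 10% DMSO, escalating in the same animals. They were given 100 mg/kg first, then 200, 300 and 400 mg/kg on days 1, 3, 7 and 12, with time for elimination between doses. Body weight and general health were monitored throughout the study.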

Data set [8] concerns enterovirus D68. Put plainly: Antiviral activity against enterovirus D68 US/KY/14-18953 infected in human RD cells assessed as reduction in virus induced cytopathic effect by neutral red staining based CPE assay. The settings on record: Enterovirus D, US/KY/14-18953, RD. The data set is classed as functional, organism-based. Summed up: as §3
The target in data set [9] is T1, Cytochrome P450 1A2 (Homo sapiens, UniProt P05177).
T1 sequence (P05177 whole entry): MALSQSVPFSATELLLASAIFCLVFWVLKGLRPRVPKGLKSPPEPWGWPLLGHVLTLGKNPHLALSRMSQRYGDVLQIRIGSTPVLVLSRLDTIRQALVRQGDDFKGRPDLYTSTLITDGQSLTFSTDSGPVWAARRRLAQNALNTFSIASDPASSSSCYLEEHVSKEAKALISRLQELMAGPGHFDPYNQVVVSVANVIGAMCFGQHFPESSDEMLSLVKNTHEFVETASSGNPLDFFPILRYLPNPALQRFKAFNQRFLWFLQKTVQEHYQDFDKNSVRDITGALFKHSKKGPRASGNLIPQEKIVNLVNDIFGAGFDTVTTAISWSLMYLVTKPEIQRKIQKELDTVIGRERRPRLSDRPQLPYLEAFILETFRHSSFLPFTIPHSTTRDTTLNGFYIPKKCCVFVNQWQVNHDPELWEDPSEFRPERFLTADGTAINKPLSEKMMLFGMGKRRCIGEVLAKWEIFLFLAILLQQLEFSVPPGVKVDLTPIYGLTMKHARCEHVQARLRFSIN
Put plainly: Inhibition of CYP1A2 (unknown origin). Format: ADME.

Data set [10] deals with Cytochrome P450 3A (Homo sapiens, UniProt P08684+P20815+Q9HB55+P24462). Description: Inhibition of CYP3A (unknown origin). The data set is classed as ADME, protein assay.
For data set [11], the target named is Cytochrome P450 2C19 (Homo sapiens, UniProt P33261). Description: Inhibition of CYP2C19 (unknown origin). The data set is classed as ADME.
In data set [12] the target is Cytochrome P450 2C9 (Homo sapiens, UniProt P11712). Description: Inhibition of CYP2C9 (unknown origin). Format: ADME.
The test system of data set [13] is enterovirus D68. Description: Antiviral activity against enterovirus D68 US/IL/14-18956 infected in human RD cells assessed as reduction in virus induced cytopathic effect by neutral red staining based CPE assay. The settings on record: Enterovirus D, US/IL/14-18956, RD. The data set is classed as functional, organism-based. A digest of the protocol:
as §3

Data set [14] in a line: Toxicity in BALB/c mouse assessed as change in body weight at 100 mg/kg, ip administered on day 1 and followed by 200 mg/kg, ip on day 3, 300 mg/kg, ip on day 7, 400 mg/kg, ip on day 12 measured after 16 days of initial dose. The data set is classed as organism-based. The settings on record: in vivo, 384 h, time 16 day. Summed up:
as §4

Data set [15] is described as follows: Toxicity in BALB/c mouse assessed as mortality at 100 mg/kg, ip administered on day 1 and followed by 200 mg/kg, ip on day 3, 300 mg/kg, ip on day 7, 400 mg/kg, ip on day 12 measured after 16 days of initial dose. Format: organism-based. The following applies: in vivo, 384 h, time 16 day. A digest of the protocol: as §4
In data set [16] the test system is enterovirus D68. Put plainly: Antiviral activity against enterovirus D68 US/MO/14-18949 infected in human RD cells assessed as reduction in virus induced cytopathic effect by neutral red staining based CPE assay. The data set is classed as functional, organism-based. The following applies: Enterovirus D, US/MO/14-18949, RD. A digest of the protocol:
as §3

For data set [17], the target named is Cytochrome P450 2D6 (Homo sapiens, UniProt P10635). Put plainly: Inhibition of CYP2D6 (unknown origin). Format: ADME.
Data set [18] deals with RD. The data set is described as §1. The data set is classed as toxicity. The following applies: rd. A digest of the protocol:
as §2

Chain of Cytochrome P450 2C19 (P33261 whole entry): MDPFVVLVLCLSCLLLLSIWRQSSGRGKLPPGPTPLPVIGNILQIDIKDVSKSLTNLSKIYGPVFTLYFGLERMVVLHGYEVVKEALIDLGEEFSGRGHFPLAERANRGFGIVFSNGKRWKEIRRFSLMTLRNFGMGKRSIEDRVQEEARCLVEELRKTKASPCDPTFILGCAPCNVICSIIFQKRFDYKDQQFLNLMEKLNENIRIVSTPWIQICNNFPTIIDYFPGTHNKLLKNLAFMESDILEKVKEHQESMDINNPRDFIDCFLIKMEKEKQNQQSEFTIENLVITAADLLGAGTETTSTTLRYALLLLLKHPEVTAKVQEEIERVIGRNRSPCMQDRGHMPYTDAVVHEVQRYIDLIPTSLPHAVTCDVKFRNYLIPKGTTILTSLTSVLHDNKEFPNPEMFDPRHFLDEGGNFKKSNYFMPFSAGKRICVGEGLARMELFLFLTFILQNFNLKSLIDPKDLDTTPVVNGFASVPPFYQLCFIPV
Chain of Cytochrome P450 2D6 (P10635 whole entry): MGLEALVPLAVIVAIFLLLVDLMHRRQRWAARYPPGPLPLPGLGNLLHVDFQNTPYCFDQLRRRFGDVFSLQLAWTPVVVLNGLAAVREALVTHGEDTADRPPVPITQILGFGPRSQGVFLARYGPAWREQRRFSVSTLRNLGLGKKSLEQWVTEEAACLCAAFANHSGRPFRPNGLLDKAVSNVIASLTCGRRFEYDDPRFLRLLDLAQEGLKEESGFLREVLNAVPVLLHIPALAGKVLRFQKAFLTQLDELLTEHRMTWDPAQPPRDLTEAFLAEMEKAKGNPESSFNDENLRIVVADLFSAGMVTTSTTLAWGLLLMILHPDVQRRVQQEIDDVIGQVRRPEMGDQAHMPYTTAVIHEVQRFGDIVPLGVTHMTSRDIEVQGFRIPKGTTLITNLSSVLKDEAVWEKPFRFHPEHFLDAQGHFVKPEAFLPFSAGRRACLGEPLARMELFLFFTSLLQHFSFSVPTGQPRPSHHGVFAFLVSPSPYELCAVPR
Chain of Cytochrome P450 2C9 (P11712 whole entry): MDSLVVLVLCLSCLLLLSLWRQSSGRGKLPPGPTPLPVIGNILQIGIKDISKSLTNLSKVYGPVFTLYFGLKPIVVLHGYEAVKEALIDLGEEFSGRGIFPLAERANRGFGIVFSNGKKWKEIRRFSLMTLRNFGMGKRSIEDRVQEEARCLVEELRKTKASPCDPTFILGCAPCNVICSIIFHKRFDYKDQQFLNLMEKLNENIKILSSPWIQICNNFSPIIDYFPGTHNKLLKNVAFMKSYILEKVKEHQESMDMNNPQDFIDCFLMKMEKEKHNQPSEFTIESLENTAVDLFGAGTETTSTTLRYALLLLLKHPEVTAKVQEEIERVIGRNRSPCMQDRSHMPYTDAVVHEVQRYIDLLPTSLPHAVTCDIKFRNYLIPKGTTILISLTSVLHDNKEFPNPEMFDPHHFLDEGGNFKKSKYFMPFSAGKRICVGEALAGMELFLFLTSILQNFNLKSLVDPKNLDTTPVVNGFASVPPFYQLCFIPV

The Ki is a dissociation constant, usually derived from enzyme kinetics or from competition with a known ligand. As a reminder, the CC50 is the concentration that lowers cell viability or growth by half. A word on the EC50: it is the concentration that produces a half-maximal response. The term IC50 denotes the concentration at which inhibition is half-maximal. `CC(C)(C)[C@H](NC(=O)CC12CC3CC(CC(C3)C1)C2)C(=O)N1C[C@@H]2CCC[C@@H]2[C@H]1C(=O)N[C@H](C(=O)C(=O)NC1CC1)C1CCCC1`: the Ki in data set [1] came to 112 nM. The CC50 in [2] is over 150000 nM. Besides, the results for the EC50 in data set [3] and in [5] were 15.9 nM and 110 nM, respectively. Also, the IC50 in [4] was 200 nM.
As for `CC(C)(C)[C@H](NC(=O)CC12CC3CC(CC(C3)C1)C2)C(=O)N1C[C@@H]2CCC[C@@H]2[C@H]1C(=O)N[C@H](C=O)Cc1ccc(F)cc1`, the Ki in [1] came to 276 nM. The CC50 in data set [2] stood at 17300 nM. In addition, in data set [4], half-maximal inhibition (IC50) was put at 1820 nM. Further, the EC50 in data set [5] is 1300 nM.
For `CC(C)(C)[C@H](NC(=O)CC12CC3CC(CC(C3)C1)C2)C(=O)N1C[C@@H]2CCC[C@@H]2[C@H]1C(=O)N[C@H](C(=O)C(=O)NC1CC1)C1CCCCC1`, the 50% effective concentration (EC50) came to 269 nM in data set [6]; 46.7 nM in data set [8]; 15.9 nM in data set [3]; 246 nM in data set [13]; 101 nM in data set [16]; 130 nM in data set [5]. In data set [1], the Ki is 51.4 nM. For the same compound, the Activity result in data set [7], in data set [14] and in data set [15] was “Non-Toxic” throughout. Besides, the IC50 in data set [9] was over 50000 nM; in data set [10], 570 nM; in data set [11] it was over 50000 nM; in data set [12], over 50000 nM; in data set [4], 90 nM; in data set [17], over 50000 nM. In addition, the CC50 in data set [2] is over 150000 nM.
Consider `CC(C)(C)[C@H](NC(=O)CC12CC3CC(CC(C3)C1)C2)C(=O)N1C[C@@H]2CCC[C@@H]2[C@H]1C(=O)N[C@@H](Cc1ccccc1)C(=O)C(=O)NC1CC1`, for which the CC50 in data set [18] came out at 17400 nM. The compound also registered an IC50 in data set [4] of 90 nM. Besides, the EC50 in data set [5] was determined as 250 nM.
Take `CCC[C@H](NC(=O)[C@@H]1[C@H]2CCC[C@H]2CN1C(=O)[C@@H](NC(=O)[C@@H](NC(=O)c1cnccn1)C1CCCCC1)C(C)(C)C)C(=O)C(=O)NC1CC1`: the EC50 in data set [6] was found to be 828 nM; in data set [8], 209 nM; in [3], 52.1 nM; in data set [13], 836 nM; in [16] it was 368 nM; in [5] it was 450 nM. The Ki in [1] was found to be 824 nM. Moreover, the CC50 in [18] came to 83200 nM. This compound had an IC50 in data set [4] of 180 nM.
As for `CCC[C@H](NC(=O)[C@@H]1[C@H]2CCC[C@H]2CN1C(=O)[C@@H](NC(=O)CC12CC3CC(CC(C3)C1)C2)C(C)(C)C)C(=O)C(=O)NC1CC1`, the inhibition constant (Ki) in [1] came out at 58.6 nM. In [2], the CC50 came to 36200 nM. Inhibition in data set [4] was half-maximal at 80 nM (IC50). In data set [5], the EC50 worked out at 160 nM.
Turning to `CCC(C)[C@H](NC(=O)[C@@H]1[C@H]2CCC[C@H]2CN1C(=O)[C@@H](NC(=O)CC12CC3CC(CC(C3)C1)C2)C(C)(C)C)C(=O)C(=O)NC1CC1` (stereo partly specified), the CC50 in data set [2] is over 150000 nM. The EC50 in [3] worked out at 13.5 nM; in data set [5] it was 160 nM. This compound also yielded an IC50 in [4] of 150 nM.
